In ChEMBL document CHEMBL1212693, “Dorsomorphin inhibits BMP signals required for embryogenesis and iron metabolism” (Nat Chem Biol, 2008):
The source made the active and inactive calls. The calls are words filed in the database; no cut-off is given here.

Legend:
Hep 3B2 [1] = experiment: Inhibition of BMPR1-mediated hepcidin mRNA expression in IL6-stimulated human Hep3B cells at 10 uM treated 30 mins before IL6 challenge measured after 6 hrs by qRT-PCR analysis; type: cell-based
Outline: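 Hep3B cells were incubated in α-MEM with 1% FCS for 6 h, with human IL-6 (100 ng ml−1) or without, together with compound or vehicle. After Trizol RNA extraction, hepcidin and Id1 mRNA were quantified by qRT-PCR. Values were normalised to 18S rRNA or β-actin mRNA, and measurements were in triplicate.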

Hep 3B2 [2] = experiment: Inhibition of BMPR1-mediated Id1 mRNA expression in IL6-stimulated human Hep3B cells at 10 uM treated 30 mins before IL6 challenge measured after 6 hrs by qRT-PCR analysis; type: cell-based
Outline: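 Hep3B cells were grown in α-MEM with 10% FBS, then incubated 6 h in α-MEM with 1% fetal calf serum, with or without dorsomorphin and human IL-6 (100 ng ml−1). RNA was Trizol-extracted. Id1 mRNA was measured by qRT-PCR, normalized to 18S rRNA or β-actin mRNA. Triplicate measurements, mean ± s.d.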

Mus musculus [3] = experiment: Inhibition of iron-dextran conjugate-induced Smad-8 phosphorylation in C57BL/6 mouse at 23 ug/g, iv after 1 hr; type: functional, organism-based
Mus musculus [4] = species on record: Mus musculus; experiment: Inhibition of BMPR1-mediated Smad-5 phosphorylation in BMP4-stimulated mouse PASMC at 4 uM treated 30 mins before BMP4 challenge measured after 30 mins by immunoblot analysis
Outline: (§1)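 Wild-type mouse PASMCs were kept in RPMI with 0.5% FCS for 24 h. They were preincubated with compound or vehicle for 30 min, then stimulated for 30 min with recombinant BMP2, BMP4, BMP6 or BMP7 at 10 ng ml−1. Lysates in SDS buffer were immunoblotted with anti-phospho-SMAD1/5/8. Total SMAD1 and α-tubulin served as loading controls, and bands were quantified by phosphorimager.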

Mus musculus [5] = species on record: Mus musculus; experiment: Inhibition of BMPR1-mediated Smad-5 phosphorylation in BMP6-stimulated mouse PASMC at 4 uM treated 30 mins before BMP6 challenge measured after 30 mins by immunoblot analysis; outline: as §1
Mus musculus [6] = species on record: Mus musculus; experiment: Inhibition of BMPR1-mediated Smad-8 phosphorylation in BMP6-stimulated mouse PASMC at 4 uM treated 30 mins before BMP6 challenge measured after 30 mins by immunoblot analysis; outline: as §1
Mus musculus [7] = species on record: Mus musculus; experiment: Inhibition of BMPR1-mediated Smad-8 phosphorylation in BMP2-stimulated mouse BMPR2 deficient PASMC at 4 uM treated 30 mins before BMP2 measured after 30 mins by immunoblot analysis
Mus musculus [8] = species on record: Mus musculus; experiment: Inhibition of BMPR1-mediated Smad-1 phosphorylation in BMP6-stimulated mouse BMPR2 deficient PASMC at 4 uM treated 30 mins before BMP6 challenge measured after 30 mins by immunoblot analysis
Outline: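 PASMCs (wild-type or BMPR-II–deficient) were kept 24 h in RPMI with 0.5% FCS, preincubated 30 min with compound or vehicle, then stimulated 30 min with recombinant BMP (10 ng ml−1). Extracts in SDS-lysis buffer were immunoblotted for phospho-SMAD1/5/8, with total SMAD1 and α-tubulin as loading controls. Bands were quantitated by phosphorimager.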

Mus musculus [9] = species on record: Mus musculus; experiment: Inhibition of ALK2-mediated Smad-5 phosphorylation in BMPR2 deficient mouse PASMC at 10 uM by immunoblot analysis
Outline: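 BMPR-II–deficient mouse PASMCs (RPMI, 10% FBS) transiently transfected with constitutively active ALK2, ALK3 or ALK6 cDNA, or plasmid-only control. Incubated with or without compound (10 µM). Extracts lysed in SDS buffer, run on SDS-PAGE and immunoblotted for phospho-SMAD1/5/8; quantitated by phosphorimager.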

Danio rerio [10] = species on record: Danio rerio; experiment: Toxicity in zebrafish assessed as morphological changes at 1 to 4 uM treated at 24 hrs post-fertilization measured on day 10 post-fertilization; type: organism-based; conditions: in vivo
Outline: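 WT zebrafish embryos were raised in E3 containing phenylthiourea and exposed from 1 d.p.f. to compound (1–4 µM) or DMSO. From 5 d.p.f. larvae were fed 1 h every other day, with medium renewed after each feeding. At 10 d.p.f. they were calcein-stained and checked by brightfield microscopy for gross morphology and function.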

HepG2 = experiment: Inhibition of hepcidin mRNA expression in human HepG2 cells at 10 uM […] by qRT-PCR analysis relative to control; type: functional
Hep 3B2 [11] = experiment: Inhibition of hepcidin mRNA expression in human Hep3B cells at 4 uM […] by qRT-PCR analysis; type: functional; conditions: 0.5 h
Danio rerio [12] = species on record: Danio rerio; experiment: Inhibition of BMPR1 in zebrafish assessed as penetrance of normal embryonic axis dorsalization at 10 uM treated at 2 to 6 hrs post-fertilization measured at 48 hrs; parameters: scale not given: the % may be the effect or the level left
Danio rerio [13] = species on record: Danio rerio; experiment: Inhibition of BMPR1 in zebrafish assessed as penetrance of moderate embryonic axis dorsalization at 10 uM treated at 2 to 6 hrs post-fertilization measured at 48 hrs; parameters: scale not given: the % may be the effect or the level left
Outline: (§2)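 Compound added at the stated times and concentrations. Gross morphology scored visually at up to 48 h.p.f. for dorsalization of the embryonic axis.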

Danio rerio [14] = species on record: Danio rerio; experiment: Inhibition of BMPR1 in zebrafish assessed as penetrance of moderate embryonic axis dorsalization at 10 uM treated at 6 to 8 hrs post-fertilization measured at 48 hrs; parameters: scale not given: the % may be the effect or the level left; outline: as §2
Danio rerio [15] = species on record: Danio rerio; experiment: Inhibition of BMPR1 in zebrafish assessed as penetrance of normal embryonic axis dorsalization at 7.5 uM treated at 3 hrs post-fertilization measured at 48 hrs; parameters: scale not given: the % may be the effect or the level left
Danio rerio [16] = species on record: Danio rerio; experiment: Inhibition of BMPR1 in zebrafish assessed as penetrance of mild embryonic axis dorsalization at 7.5 uM treated at 3 hrs post-fertilization measured at 48 hrs; parameters: scale not given: the % may be the effect or the level left; outline: as §2
Danio rerio [17] = species on record: Danio rerio; experiment: Inhibition of BMPR1 in zebrafish assessed as penetrance of moderate embryonic axis dorsalization at 7.5 uM treated at 3 hrs post-fertilization measured at 48 hrs; parameters: scale not given: the % may be the effect or the level left
Danio rerio [18] = species on record: Danio rerio; experiment: Inhibition of BMPR1 in zebrafish assessed as penetrance of mild embryonic axis dorsalization at 10 uM treated at 3 hrs post-fertilization measured at 48 hrs; parameters: scale not given: the % may be the effect or the level left; outline: as §2
Danio rerio [19] = species on record: Danio rerio; experiment: Toxicity in zebrafish assessed as mortality at 0.2 to 10 uM; type: organism-based; conditions: in vivo
[20] = biological target: Vascular endothelial growth factor receptor 2 (Danio rerio) (UniProt Q5GIT4); experiment: Inhibition of KDR in zebrafish assessed as embryonic axis dorsalization at 10 uM treated occasionally at 6 to 8 hrs post-fertilization measured at 48 hrs
Outline: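 Newly fertilised WT zebrafish eggs were arrayed in triplicate in E3 buffer and kept at 28.5 °C. Compound (10 µM) was added at 6–8 h.p.f. Gross morphology was inspected visually for dorsalisation or ventralisation of the embryonic axis, with photographs at 36–48 h.p.f.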

Danio rerio [21] = species on record: Danio rerio; experiment: Toxicity in zebrafish assessed as survivability at 10 uM treated at 3 hrs post-fertilization measured at 48 hrs; type: organism-based; conditions: in vivo
Danio rerio [22] = species on record: Danio rerio; experiment: Inhibition of BMPR1 in zebrafish assessed as severity of embryonic axis dorsalization at 10 uM treated continuously from 4 hrs post-fertilization measured after 48 hrs; parameters: scale not given: the % may be the effect or the level left
Danio rerio [23] = species on record: Danio rerio; experiment: Inhibition of BMPR1 in zebrafish assessed as penetrance of moderate embryonic axis dorsalization at 10 uM treated continuously from 4 hrs post-fertilization measured after 48 hrs; parameters: scale not given: the % may be the effect or the level left; outline: as §2
Danio rerio [24] = species on record: Danio rerio; experiment: Inhibition of BMPR1 in zebrafish assessed as penetrance of mild embryonic axis dorsalization at 10 uM treated at 2 to 4 hrs post-fertilization measured at 48 hrs; parameters: scale not given: the % may be the effect or the level left; outline: as §2

Sequence of Vascular endothelial growth factor receptor 2 (Danio rerio) (Q5GIT4 whole entry): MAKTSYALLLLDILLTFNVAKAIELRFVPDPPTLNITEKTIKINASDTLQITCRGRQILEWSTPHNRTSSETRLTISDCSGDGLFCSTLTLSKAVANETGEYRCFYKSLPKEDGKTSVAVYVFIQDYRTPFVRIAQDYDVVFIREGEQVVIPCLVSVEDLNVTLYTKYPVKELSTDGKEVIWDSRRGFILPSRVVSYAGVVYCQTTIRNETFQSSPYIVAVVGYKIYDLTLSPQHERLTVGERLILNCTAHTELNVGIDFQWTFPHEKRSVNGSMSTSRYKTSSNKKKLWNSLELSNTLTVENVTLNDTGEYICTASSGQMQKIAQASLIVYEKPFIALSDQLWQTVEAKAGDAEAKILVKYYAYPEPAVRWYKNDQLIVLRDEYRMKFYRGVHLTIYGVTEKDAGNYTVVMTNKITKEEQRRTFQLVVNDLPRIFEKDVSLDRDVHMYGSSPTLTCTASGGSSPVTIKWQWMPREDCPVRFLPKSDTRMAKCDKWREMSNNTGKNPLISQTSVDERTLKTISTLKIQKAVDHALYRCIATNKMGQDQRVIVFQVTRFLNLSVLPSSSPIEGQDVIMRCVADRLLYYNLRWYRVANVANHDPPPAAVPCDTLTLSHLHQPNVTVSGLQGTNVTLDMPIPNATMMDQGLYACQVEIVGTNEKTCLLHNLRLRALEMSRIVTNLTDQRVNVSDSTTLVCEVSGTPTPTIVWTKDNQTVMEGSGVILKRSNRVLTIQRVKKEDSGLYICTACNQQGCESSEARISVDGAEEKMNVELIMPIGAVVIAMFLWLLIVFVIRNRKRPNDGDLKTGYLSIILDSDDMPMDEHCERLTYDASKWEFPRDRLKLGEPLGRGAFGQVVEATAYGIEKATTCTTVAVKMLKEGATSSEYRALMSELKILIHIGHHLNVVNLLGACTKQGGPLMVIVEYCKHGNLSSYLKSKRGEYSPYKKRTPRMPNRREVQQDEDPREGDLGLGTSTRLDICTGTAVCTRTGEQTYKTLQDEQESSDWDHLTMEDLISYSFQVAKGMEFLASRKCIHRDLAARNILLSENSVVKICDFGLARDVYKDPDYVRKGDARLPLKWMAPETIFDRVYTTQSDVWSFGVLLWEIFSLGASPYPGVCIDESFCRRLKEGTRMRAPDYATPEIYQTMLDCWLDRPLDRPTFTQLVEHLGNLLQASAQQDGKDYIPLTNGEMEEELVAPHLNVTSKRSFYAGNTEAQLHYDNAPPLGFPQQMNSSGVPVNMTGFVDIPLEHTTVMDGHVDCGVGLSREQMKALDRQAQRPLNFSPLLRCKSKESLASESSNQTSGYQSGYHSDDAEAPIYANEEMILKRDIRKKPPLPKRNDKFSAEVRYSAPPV

For c1cc(-c2cnn3cc(-c4ccc(OCCN5CCCCC5)cc4)cnc23)ccn1 [DORSOMORPHIN], the inhibition (Hep 3B2 [1]) was “Active”, the inhibition (Hep 3B2 [2]) was “Active” and the inhibition (Mus musculus [3]) was “Active”. For the same compound, the inhibition (Mus musculus [4]) was “Active”, the inhibition (Mus musculus [5]) was “Active” and the inhibition (Mus musculus [6]) was “Active”. The inhibition (Mus musculus [7]) was “Active”, the inhibition (Mus musculus [8]) was “Active” and the inhibition (Mus musculus [9]) was “Active”. The Activity (Danio rerio [10]) was “Non-toxic”, the “fold change (FC)” value (HepG2) was 50 and the inhibition at 4 µM (Hep 3B2 [11]) was 27%. It also gave an Activity (Danio rerio [12]) of 0%, an Activity (Danio rerio [13]) of 44% and an Activity (Danio rerio [14]) of 5%. It also gave an Activity (Danio rerio [15]) of 0%, an Activity (Danio rerio [16]) of 58% and an Activity (Danio rerio [17]) of 42%. For the same compound, the Activity (Danio rerio [18]) was 3%, the Activity (Danio rerio [19]) was “Non-toxic” and the inhibition [20] was “inactive”. The Activity (Danio rerio [21]) was “Non-toxic”, the Activity (Danio rerio [22]) was 0% and the Activity (Danio rerio [23]) was 100%. The Activity (Danio rerio [24]) was 10%.
